Laboratory results published in ChEMBL document CHEMBL1137378, “Antibacterial agent discovery using thymidylate synthase biolibrary screening” (J Med Chem, 2006).
Values after ≈ are worked out from the molar mass of the structure shown.

Key:
[1] = test system: Staphylococcus saprophyticus; assay: Antibacterial activity against Staphylococcus saprophyticus ATCC 15305; type: functional
Summary of the method: (§1)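 Wild-type strain panel (18 Gram-positive and Gram-negative strains). Bacteria grown in Mueller-Hinton broth at 37 °C for 24 h. Exponentially growing cultures diluted in sterile liquid medium to a final inoculum of about 1 × 10⁴ CFU/mL, then exposed to increasing compound concentrations. MIC taken as the lowest concentration with no evident bacterial growth.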

Staphylococcus aureus [2] = assay: Antibacterial activity against Staphylococcus aureus ATCC 29213; type: functional; summary of the method: as §1
Citrobacter = assay: Antibacterial activity against Citrobacter 224; type: functional; summary of the method: as §1
[3] = test system: Staphylococcus epidermidis; assay: Antibacterial activity against multiresistant Staphylococcus epidermidis 36; type: functional
Summary of the method: (§2)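 Clinical multidrug-resistant isolates from hospitalized patients' blood or urine. Bacteria grown in Mueller-Hinton broth at 37 °C for 24 h. Exponential-phase cultures diluted in sterile liquid medium to a final inoculum of about 1 × 10⁴ CFU/mL, then exposed to increasing compound concentrations. Inhibitor stocks in DMSO. MIC (µg/mL) taken as the lowest concentration with no evident bacterial growth.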

Vero [4] = assay: Cytotoxicity against Vero cells measured as percent of cell growth at 50 mg/L relative to control by MTT assay; type: functional, Chlorocebus sabaeus
Summary of the method: (§3)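 VERO cells grown in MEM with 5% heat-inactivated (56 °C, 30 min) FCS, penicillin, streptomycin and L-glutamine. Cultures were watched for 2 days and live cells counted. Cells were then exposed to increasing compound concentrations; wells with cells only served as control. After 24 h, mitochondrial dehydrogenase activity was read by MTT. Trypan blue exclusion was also run.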

Escherichia coli [5] = assay: Antibacterial activity against Escherichia coli 256; type: functional; summary of the method: as §1
Vero [6] = assay: Cytotoxicity against Vero cells measured as percent of cell growth at 12.05 mg/L relative to control by MTT assay; type: functional, Chlorocebus sabaeus; summary of the method: as §3
Enterococcus faecium [7] = assay: Antibacterial activity against multiresistant Enterococcus faecium 52; type: functional; summary of the method: as §2
Streptococcus = assay: Antibacterial activity against Streptococcus 42; type: functional; summary of the method: as §1
Listeria monocytogenes [8] = assay: Antibacterial activity against Listeria monocytogenes 6; type: functional; summary of the method: as §1
Listeria monocytogenes [9] = assay: Antibacterial activity against Listeria monocytogenes 8; type: functional; summary of the method: as §1
Vero [10] = assay: Cytotoxicity against Vero cells measured as percent of cell growth at 25 mg/L relative to control by MTT assay; type: functional, Chlorocebus sabaeus; summary of the method: as §3
Staphylococcus aureus [11] = assay: Antibacterial activity against multiresistant Staphylococcus aureus 9; type: functional; summary of the method: as §2
[12] = test system: Staphylococcus epidermidis; assay: Antibacterial activity against multiresistant Staphylococcus epidermidis 32; type: functional; summary of the method: as §2
Staphylococcus aureus [13] = assay: Antibacterial activity against Staphylococcus aureus 343; type: functional; summary of the method: as §1
Vero [14] = assay: Cytotoxicity against Vero cells measured as percent of cell growth at 3.12 mg/L relative to control by MTT assay; type: functional, Chlorocebus sabaeus; summary of the method: as §3
[15] = test system: Staphylococcus haemolyticus; assay: Antibacterial activity against Staphylococcus haemolyticus ATCC 2997; type: functional; summary of the method: as §1
[16] = test system: Staphylococcus epidermidis; assay: Antibacterial activity against multiresistant Staphylococcus epidermidis 45; type: functional; summary of the method: as §2
[17] = test system: Staphylococcus epidermidis; assay: Antibacterial activity against multiresistant Staphylococcus epidermidis 21; type: functional; summary of the method: as §2
[18] = test system: Staphylococcus haemolyticus; assay: Antibacterial activity against multiresistant Staphylococcus haemolyticus 56; type: functional; summary of the method: as §2
Enterococcus faecium [19] = assay: Antibacterial activity against multiresistant Enterococcus faecium 28; type: functional; summary of the method: as §2
[20] = test system: Staphylococcus epidermidis; assay: Antibacterial activity against multiresistant Staphylococcus epidermidis […]; type: functional
[21] = test system: Staphylococcus haemolyticus; assay: Antibacterial activity against multiresistant Staphylococcus haemolyticus 51; type: functional; summary of the method: as §2
Enterococcus faecium [22] = assay: Antibacterial activity against multiresistant Enterococcus faecium 6; type: functional; summary of the method: as §2
Listeria monocytogenes [23] = assay: Antibacterial activity against Listeria monocytogenes 3; type: functional; summary of the method: as §1
Listeria monocytogenes [24] = assay: Antibacterial activity against Listeria monocytogenes 7; type: functional; summary of the method: as §1
Staphylococcus aureus [25] = assay: Antibacterial activity against Staphylococcus aureus K28; type: functional; summary of the method: as §1
Listeria monocytogenes [26] = assay: Antibacterial activity against Listeria monocytogenes 5; type: functional; summary of the method: as §1
Escherichia coli [27] = assay: Antibacterial activity against Escherichia coli 292; type: functional; summary of the method: as §1
Vero [28] = assay: Cytotoxicity against Vero cells measured as percent of cell growth at 1.56 mg/L relative to control by MTT assay; type: functional, Chlorocebus sabaeus; summary of the method: as §3
[29] = test system: Staphylococcus epidermidis; assay: Antibacterial activity against multiresistant Staphylococcus epidermidis 30; type: functional; summary of the method: as §2
Staphylococcus aureus [30] = assay: Antibacterial activity against multiresistant Staphylococcus aureus 17; type: functional; summary of the method: as §2
Enterococcus faecalis = assay: Antibacterial activity against Enterococcus faecalis ATCCC29212; type: functional; summary of the method: as §1
Vero [31] = assay: Cytotoxicity against Vero cells measured as percent of cell growth at 6.25 mg/L relative to control by MTT assay; type: functional, Chlorocebus sabaeus; summary of the method: as §3
Staphylococcus aureus [32] = assay: Antibacterial activity against multiresistant Staphylococcus aureus 15; type: functional; summary of the method: as §2
[33] = test system: Staphylococcus epidermidis; assay: Antibacterial activity against multiresistant Staphylococcus epidermidis 48; type: functional; summary of the method: as §2
Enterococcus gallinarum [34] = assay: Antibacterial activity against multiresistant Enterococcus gallinarum 64; type: functional; summary of the method: as §2
Dihydrofolate reductase = target: T1, Dihydrofolate reductase (Homo sapiens, UniProt P00374); assay: Inhibition of human dihydrofolate reductase
T1 sequence (P00374 whole entry): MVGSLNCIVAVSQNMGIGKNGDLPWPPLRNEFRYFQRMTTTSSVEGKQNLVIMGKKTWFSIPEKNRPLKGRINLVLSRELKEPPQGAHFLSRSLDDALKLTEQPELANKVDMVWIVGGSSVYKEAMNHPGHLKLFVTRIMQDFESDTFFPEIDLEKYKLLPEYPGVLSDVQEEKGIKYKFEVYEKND
Summary of the method: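 Purified human DHFR assayed spectrophotometrically at 25 °C by the fall in A340 on DHF reduction. Ki from steady-state kinetics.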

Staphylococcus aureus [35] = assay: Antibacterial activity against Staphylococcus aureus 341; type: functional; summary of the method: as §1
Enterococcus gallinarum [36] = assay: Antibacterial activity against multiresistant Enterococcus gallinarum 37; type: functional; summary of the method: as §2
Listeria monocytogenes [37] = assay: Antibacterial activity against Listeria monocytogenes 4; type: functional; summary of the method: as §1
[38] = test system: Staphylococcus epidermidis; assay: Antibacterial activity against multiresistant Staphylococcus epidermidis 50; type: functional; summary of the method: as §2
[39] = test system: Staphylococcus epidermidis; assay: Antibacterial activity against multiresistant Staphylococcus epidermidis 39; type: functional; summary of the method: as §2
[40] = test system: Staphylococcus epidermidis; assay: Antibacterial activity against multiresistant Staphylococcus epidermidis 33; type: functional
Staphylococcus aureus [41] = assay: Antibacterial activity against multiresistant Staphylococcus aureus 27; type: functional; summary of the method: as §2
Listeria monocytogenes [42] = assay: Antibacterial activity against Listeria monocytogenes ATCC 4428; type: functional; summary of the method: as §1
Enterococcus faecium [43] = assay: Antibacterial activity against multiresistant Enterococcus faecium 57; type: functional; summary of the method: as §2
[44] = test system: Staphylococcus epidermidis; assay: Antibacterial activity against multiresistant Staphylococcus epidermidis 42; type: functional

**Q.** What does the source list for O=C1OC(c2ccc(O)c(Cl)c2)(c2ccc(O)c(Cl)c2)c2cccc3cccc1c23?
**A.** MIC [1]: 2.5 µg/mL (≈ 5.72 µM); MIC (Staphylococcus aureus [2]): 5 µg/mL (≈ 11.4 µM); MIC (Citrobacter): > 25 µg/mL; MIC [3]: > 65 µg/mL; Activity (Vero [4]): 58%; MIC (Escherichia coli [5]): > 25 µg/mL; Activity (Vero [6]): 90%; MIC (Enterococcus faecium [7]): > 65 µg/mL; MIC (Streptococcus): 5 µg/mL (≈ 11.4 µM); MIC (Listeria monocytogenes [8]): 10 µg/mL (≈ 22.9 µM); MIC (Listeria monocytogenes [9]): 5 µg/mL (≈ 11.4 µM); Activity (Vero [10]): 70%; MIC (Staphylococcus aureus [11]): > 65 µg/mL; MIC [12]: > 65 µg/mL; MIC (Staphylococcus aureus [13]): 5 µg/mL (≈ 11.4 µM); Activity (Vero [14]): 90%; MIC [15]: 2.5 µg/mL (≈ 5.72 µM); MIC [16]: > 65 µg/mL; MIC [17]: > 65 µg/mL; MIC [18]: > 65 µg/mL; MIC (Enterococcus faecium [19]): > 75 µg/mL; MIC [20]: > 65 µg/mL; MIC [21]: > 65 µg/mL; MIC (Enterococcus faecium [22]): 10 µg/mL (≈ 22.9 µM); MIC (Listeria monocytogenes [23]): 2.5 µg/mL (≈ 5.72 µM); MIC (Listeria monocytogenes [24]): 5 µg/mL (≈ 11.4 µM); MIC (Staphylococcus aureus [25]): > 25 µg/mL; MIC (Listeria monocytogenes [26]): 5 µg/mL (≈ 11.4 µM); MIC (Escherichia coli [27]): > 25 µg/mL; Activity (Vero [28]): 90%; MIC [29]: > 65 µg/mL; MIC (Staphylococcus aureus [30]): > 65 µg/mL; MIC (Enterococcus faecalis): 10 µg/mL (≈ 22.9 µM); Activity (Vero [31]): 90%; MIC (Staphylococcus aureus [32]): > 65 µg/mL; MIC [33]: > 65 µg/mL; MIC (Enterococcus gallinarum [34]): 2.5 µg/mL (≈ 5.72 µM); Ki (Dihydrofolate reductase): 5.2 µM; MIC (Staphylococcus aureus [35]): 5 µg/mL (≈ 11.4 µM); MIC (Enterococcus gallinarum [36]): 10 µg/mL (≈ 22.9 µM); MIC (Listeria monocytogenes [37]): 10 µg/mL (≈ 22.9 µM); MIC [38]: > 65 µg/mL; MIC [39]: 2.5 µg/mL (≈ 5.72 µM); MIC [40]: > 65 µg/mL; MIC (Staphylococcus aureus [41]): > 65 µg/mL; MIC (Listeria monocytogenes [42]): 5 µg/mL (≈ 11.4 µM); MIC (Enterococcus faecium [43]): 10 µg/mL (≈ 22.9 µM); MIC [44]: 5 µg/mL (≈ 11.4 µM)
